This is an account of results in ChEMBL document CHEMBL1157246, “Cytotoxic isomalabaricane triterpenes from the marine sponge Rhabdastrella globostellata” (2006).

Calls of active or inactive are those of the source. No cut-off for these calls is given here.

For experiment [1], the system named is Saccharomyces cerevisiae. Kind of experiment: Antifungal activity against Saccharomyces cerevisiae after 24 hrs by agar diffusion assay. It counts as functional, organism-based. An outline of the steps: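 S. cerevisiae was inoculated on YPD agar, and MeOH-dissolved compounds were applied on 5 mm disks. Inhibition zones were recorded after 24 h at 27 °C, with nystatin 5 µg as positive control.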
In general terms: In agar diffusion tests the substance spreads into inoculated agar from a disc or well.

Experiment [2] relates to L5178Y. In words: Cytotoxicity against mouse L5178Y cells at 10 ug/mL after 72 hrs by MTT assay. In kind it is functional. An outline of the steps: (§1)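 Exponentially growing cells (3750 per well) were exposed to samples from EtOH 96% stocks for 72 h at 37 °C in 5% CO2. MTT (20 µL of 5 mg/mL in PBS, pH 7.4) was added for 3 h 45 min, then formazan was released with DMSO and read at 520 nm. Survival % was taken relative to untreated cells, with media containing 0.1% EGMME/DMSO as controls. Assays were run in triplicate and repeated three times.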
In general terms: Formazan colour is commonly taken as a measure of viable cells.

In experiment [3] the test system is L5178Y. In words: Cytotoxicity against mouse L5178Y cells at 3 ug/mL after 72 hrs by MTT assay. It counts as functional. In a few lines: as §1
Experiment [4] concerns HeLa. Kind of experiment: Cytotoxicity against human HeLa cells at 10 ug/mL after 72 hrs by MTT assay. In kind it is functional. In a few lines:
as §1

Experiment [5] relates to HeLa. Kind of experiment: Cytotoxicity against human HeLa cells at 3 ug/mL after 72 hrs by MTT assay. In kind it is functional. An outline of the steps:
as §1

The test system of experiment [6] is HeLa. In words: Cytotoxicity against human HeLa cells at 30 ug/mL after 72 hrs by MTT assay. It counts as functional, cell-based. In a few lines:
as §1

In experiment [7] the test system is PC-12. Kind of experiment: Cytotoxicity against rat PC12 cells at 10 ug/mL after 72 hrs by MTT assay. It counts as functional. The following applies: PC-12, 72 h. An outline of the steps:
as §1

Experiment [8] has as its system PC-12. Kind of experiment: Cytotoxicity against rat PC12 cells at 3 ug/mL after 72 hrs by MTT assay. It counts as functional. Conditions: PC-12, 72 h. An outline of the steps:
as §1

For experiment [9], the system named is PC-12. Kind of experiment: Cytotoxicity against rat PC12 cells at 30 ug/mL after 72 hrs by MTT assay. In kind it is functional, cell-based. In a few lines:
as §1

Experiment [10] relates to L5178Y. In words: Cytotoxicity against mouse L5178Y cells after 72 hrs by MTT assay. It counts as functional. In a few lines:
as §1

For experiment [11], the system named is Escherichia coli. Kind of experiment: Antibacterial activity against Escherichia coli DSM10290 at 10 ug after 24 hrs by agar diffusion assay. It counts as functional. The following applies: read-out: IZ. An outline of the steps:
(§2)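 Disks (5 mm) impregnated with compound dissolved in MeOH were laid on LB agar plates seeded with B. subtilis DSM2109 or E. coli DSM10290. Inhibition zones were read after 24 h at 37 °C. Streptomycin and gentamycin, 5 µg each, served as positive controls.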

Experiment [12] relates to HeLa. In words: Cytotoxicity against human HeLa cells after 72 hrs by MTT assay. It counts as functional. An outline of the steps: as §1
The subject of experiment [13] is PC-12. Kind of experiment: Cytotoxicity against rat PC12 cells after 72 hrs by MTT assay. It counts as functional. In a few lines:
as §1

The test system of experiment [14] is Bacillus subtilis. In words: Antibacterial activity against Bacillus subtilis DSM2109 at 10 ug after 24 hrs by agar diffusion assay. It counts as functional. Conditions: read-out: IZ. In a few lines: as §2
Experiment [15] deals with Bacillus subtilis. In words: Antibacterial activity against Bacillus subtilis DSM2109 at 5 ug after 24 hrs by agar diffusion assay. Conditions: read-out: IZ. In kind it is functional. In a few lines:
as §2

The subject of experiment [16] is Saccharomyces cerevisiae. Kind of experiment: Antifungal activity against Saccharomyces cerevisiae at 5 ug after 24 hrs by agar diffusion assay. It counts as functional, organism-based. An outline of the steps: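 Paper disks (5 mm diameter) loaded with test material dissolved in MeOH were placed on YPD agar plates inoculated with S. cerevisiae. After 24 h of incubation at 27 °C, the zone of inhibition (mm) was recorded.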

Experiment [17] deals with Escherichia coli. In words: Antibacterial activity against Escherichia coli DSM10290 at 5 ug after 24 hrs by agar diffusion assay. It counts as functional. Conditions: read-out: IZ. In a few lines: as §2

A word on the inhibition: it is the relative decrease from the control value, in per cent. Higher therefore signals a strong effect. As for `CC(=O)O[C@@H]1CC[C@@]2(C)[C@@H](CC[C@]3(C)/C(=C(\C)C(=O)/C=C/C(C)=C/C=C/C(C)(C)O)C(=O)C[C@@H]23)[C@@]1(C)C(=O)O` [GLOBOSTELLATIC ACIDS A], the outcome in the experiment with Saccharomyces cerevisiae [1], in the experiment with HeLa [6] and in the experiment on PC-12 [9] was inactive. Also, the inhibition at 10 µg/mL in the experiment on L5178Y [2] was 100%; in the experiment on HeLa [4] it was 0%; in the experiment on PC-12 [7], 0%. Moreover, the inhibition at 3 µg/mL in the experiment with L5178Y [3] was 100%; in the experiment on HeLa [5] it was 0%; in the experiment with PC-12 [8], 0%.

As to `C/C(C(=O)/C=C/C(C)=C/C=C/C(C)(C)O)=C1/C(=O)C[C@H]2[C@@]3(C)CC[C@@H](O)[C@](C)(C(=O)O)[C@@H]3CC[C@]12C` [GLOBOSTELLATIC ACID F], the result in the experiment on Saccharomyces cerevisiae [1], in the experiment with HeLa [6] and in the experiment on PC-12 [9] was inactive. Further, the values for the inhibition at 10 µg/mL in the experiment with L5178Y [2], in the experiment on HeLa [4] and with PC-12 [7] were 100%, 0% and 0%, respectively. Besides, the inhibition at 3 µg/mL was 42% in the experiment with L5178Y [3], 0% in the experiment on HeLa [5] and 0% in the experiment on PC-12 [8]. The compound further yielded an ED50 with L5178Y [10] of 10.36 nmol.

Regarding `CC(C)=CCC(O[C@H]1OC[C@@H](O)[C@@H](O)[C@H]1O)/C(C)=C/C=C/C(C)=C1\C(=O)C[C@H]2[C@@]3(C)CC[C@@H](O)C(C)(C)[C@@H]3CC[C@]12C` (some centres not stated), the result in the experiment on Saccharomyces cerevisiae [1] was inactive. In addition, the zone of inhibition at 10 µg/disc in the experiment with Escherichia coli [11] stood at 12 mm. The inhibition at 10 µg/mL was 100% in the experiment with L5178Y [2], 100% in the experiment on HeLa [4] and 54% in the experiment with PC-12 [7]. The inhibition at 3 µg/mL stood at 100% with L5178Y [3], 26% in the experiment on HeLa [5] and 33% in the experiment on PC-12 [8]. Moreover, the ED50 is 2.4 nmol with L5178Y [10], 8.14 nmol in the experiment on HeLa [12] and 27.63 nmol with PC-12 [13].

`CCOC(/C=C/C(C)=C/C=C/C(C)=C1/C(=O)C[C@H]2[C@@]3(C)CC[C@@H](O)[C@](C)(C(=O)O)[C@@H]3CC[C@]12C)C(C)(C)O` (some centres not stated) [GLOBOSTELLATIC ACID H, I]: in the experiment with Saccharomyces cerevisiae [1], the outcome was inactive. Besides, in the experiment on Escherichia coli [11], the zone of inhibition at 10 µg/disc is 10 mm. Besides, the inhibition at 10 µg/mL came out at 100% with L5178Y [2], 23% with HeLa [4] and 41% in the experiment with PC-12 [7]. Further, the inhibition at 3 µg/mL was 100% in the experiment on L5178Y [3], 8% in the experiment with HeLa [5] and 16% in the experiment on PC-12 [8]. In addition, the ED50 in the experiment on L5178Y [10] turned out to be 0.31 nmol; in the experiment on HeLa [12] it was 46.05 nmol; with PC-12 [13] it was 28.07 nmol.

On to `CCOC(/C=C/C(C)=C/C=C/C(C)=C1/C(=O)C[C@H]2[C@@]3(C)CC[C@@H](OC(C)=O)[C@](C)(C(=O)O)[C@@H]3CC[C@]12C)C(C)(C)O` (some centres not stated) [GLOBOSTELLATIC ACID J, K], for which the outcome with Saccharomyces cerevisiae [1], in the experiment with HeLa [6] and in the experiment with PC-12 [9] was inactive. Moreover, the inhibition at 10 µg/mL came to 100% in the experiment on L5178Y [2], 0% in the experiment with HeLa [4] and 0% with PC-12 [7]. In addition, the inhibition at 3 µg/mL in the experiment with L5178Y [3] was determined as 24%; in the experiment on HeLa [5], 0%; in the experiment on PC-12 [8], 0%. The ED50 with L5178Y [10] is recorded as 8.28 nmol.

With `C/C(C(=O)/C=C/C(C)=C/C=C/C(C)(C)O)=C1/C(=O)C[C@H]2[C@@]3(C)CC[C@H](O)C(C)(C)[C@@H]3CC[C@]12C` [GLOBOSTELLETIN], the outcome in the experiment on Saccharomyces cerevisiae [1] and in the experiment on PC-12 [9] was inactive. The zone of inhibition at 10 µg/disc in the experiment on Bacillus subtilis [14] came out at 13 mm. Besides, in the experiment on Bacillus subtilis [15], the zone of inhibition at 5 µg/disc stood at 12 mm. For the same compound, the inhibition at 10 µg/mL in the experiment with L5178Y [2] is 94%; in the experiment with HeLa [4], 0%; with PC-12 [7], 0%. Besides, the figures for the inhibition at 3 µg/mL in the experiment on L5178Y [3], in the experiment with HeLa [5] and with PC-12 [8] were 66%, 0% and 0%, respectively. Besides, the values for the ED50 with L5178Y [10] and in the experiment on HeLa [12] were 5.34 nmol and above 60 nmol, respectively.

`CC(/C=C/C(O)C(C)(C)O)=C\C=C\C(C)=C1\C(=O)C[C@H]2[C@@]3(C)CC[C@@H](O)[C@](C)(C(=O)O)[C@@H]3CC[C@]12C` (some centres not stated) [GLOBOSTELLATIC ACID L, M]: the outcome in the experiment with Saccharomyces cerevisiae [1] was inactive. The inhibition at 10 µg/mL with L5178Y [2] is 100%; in the experiment with HeLa [4], 42%; in the experiment with PC-12 [7], 30%. Also, the inhibition at 3 µg/mL with L5178Y [3] came out at 100%; in the experiment with HeLa [5] it was 0%; with PC-12 [8], 0%. Besides, the ED50 in the experiment with L5178Y [10] was 0.92 nmol; with HeLa [12], 27.87 nmol; in the experiment on PC-12 [13], 27.52 nmol.

In the case of NYSTATIN, the inhibition zone (IZ) in the experiment with Saccharomyces cerevisiae [16] was determined as 12 mm.

`CN[C@@H]1[C@H](O[C@H]2[C@H](O[C@H]3[C@H](O)[C@@H](O)[C@H](N=C(N)N)[C@@H](O)[C@@H]3N=C(N)N)O[C@@H](C)[C@]2(O)C=O)O[C@@H](CO)[C@H](O)[C@H]1O` [STREPTOMYCIN]: the zone of inhibition at 5 µg/disc in the experiment on Escherichia coli [17] is 13 mm; in the experiment with Bacillus subtilis [15] it was 20 mm.

Regarding `CC(=O)O[C@@H]1CC[C@@]2(C)[C@@H](CC[C@]3(C)/C(=C(C)/C=C/C=C(\C)C(CC=C(C)C)O[C@@H]4OC[C@H](O)[C@H](O)[C@@H]4O)C(=O)C[C@@H]23)C1(C)C` (some centres not stated), the outcome in the experiment on Saccharomyces cerevisiae [1] was inactive. For the same compound, the inhibition at 10 µg/mL in the experiment on L5178Y [2] amounted to 100%; in the experiment on HeLa [4] it was 56%; with PC-12 [7], 38%. The results for the inhibition at 3 µg/mL in the experiment on L5178Y [3], with HeLa [5] and in the experiment with PC-12 [8] were 100%, 0% and 0%, respectively. The figures for the ED50 in the experiment on L5178Y [10], in the experiment with HeLa [12] and in the experiment on PC-12 [13] were 0.22 nmol, 22.76 nmol and 21.54 nmol, respectively.

Turning to `COC(/C=C/C(C)=C/C=C/C(C)=C1/C(=O)C[C@H]2[C@@]3(C)CC[C@@H](O)[C@](C)(C(=O)O)[C@@H]3CC[C@]12C)C(C)(C)O` (some centres not stated) [GLOBOSTELLATIC ACID D, G], the outcome in the experiment on Saccharomyces cerevisiae [1] was inactive. In addition, the zone of inhibition at 10 µg/disc with Escherichia coli [11] is 10 mm. Further, the results for the inhibition at 10 µg/mL with L5178Y [2], with HeLa [4] and in the experiment on PC-12 [7] were 100%, 25% and 42%, respectively. Also, the inhibition at 3 µg/mL with L5178Y [3] came out at 100%; in the experiment on HeLa [5], 4%; in the experiment with PC-12 [8], 18%. The ED50 in the experiment on L5178Y [10] came to 0.39 nmol; in the experiment on HeLa [12], 46.69 nmol; in the experiment on PC-12 [13], 30.33 nmol.
